# In ChEMBL document CHEMBL1649247, “Fluoroquinolone resistance in Mycobacterium tuberculosis and mutations in gyrA and gyrB” (2009):
# Calls of active or inactive are those of the source. The rule behind the calls is not given here.
# What was measured:
# [1] = tested on: Mycobacterium tuberculosis; assay: Antimycobacterial activity against multidrug-resistant Mycobacterium tuberculosis 08-0790 harboring gyrA Ala90Val mutant gene by resazurin microtiter assay; format: functional
# Summary of the method: (§1)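 MIC was read by resazurin microtiter assay against ofloxacin, moxifloxacin and gatifloxacin. Isolates were used as fresh Löwenstein-Jensen subcultures kept at 37°C for no longer than 4 weeks.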
# [2] = tested on: Mycobacterium tuberculosis; assay: Antimycobacterial activity against multidrug-resistant Mycobacterium tuberculosis 08-0797 harboring gyrA Ala90Val mutant gene by resazurin microtiter assay; format: functional; summary of the method: as §1
# [3] = tested on: Mycobacterium tuberculosis; assay: Antimycobacterial activity against multidrug-resistant Mycobacterium tuberculosis 01-2614 harboring gyrA Asp94Gly mutant gene by resazurin microtiter assay; format: functional
# Summary of the method: (§2)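 Isolates taken from fresh Löwenstein-Jensen subcultures grown at 37°C for at most 4 weeks. Drug stocks 1 mg/ml in 0.1 N NaOH, filter sterilized, stored at −20°C less than 2 months. MIC read by resazurin microtiter assay following a previously described protocol.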
# [4] = tested on: Mycobacterium tuberculosis; assay: Antimycobacterial activity against multidrug-resistant Mycobacterium tuberculosis 01-2230 harboring gyrA Asp94Gly mutant gene by resazurin microtiter assay; format: functional; summary of the method: as §2
# [5] = tested on: Mycobacterium tuberculosis; assay: Antimycobacterial activity against multidrug-resistant Mycobacterium tuberculosis 08-0810 harboring gyrA Asp94Tyr mutant gene by resazurin microtiter assay; format: functional; summary of the method: as §1
# [6] = tested on: Mycobacterium tuberculosis; assay: Antimycobacterial activity against multidrug-resistant Mycobacterium tuberculosis 08-0821 harboring gyrA Asp94Tyr mutant gene by resazurin microtiter assay; format: functional; summary of the method: as §1
# [7] = tested on: Mycobacterium tuberculosis; assay: Antimycobacterial activity against Mycobacterium tuberculosis 04-0649 harboring gyrA Asp94Asn mutant gene by resazurin microtiter assay; format: functional; summary of the method: as §2
# [8] = tested on: Mycobacterium tuberculosis; assay: Antimycobacterial activity against multidrug-resistant Mycobacterium tuberculosis 02-2399 harboring gyrA Asp94Tyr mutant gene by resazurin microtiter assay; format: functional; summary of the method: as §2
# [9] = tested on: Mycobacterium tuberculosis; assay: Antimycobacterial activity against multidrug-resistant Mycobacterium tuberculosis 02-0319 harboring gyrA Asp94Ala mutant gene by resazurin microtiter assay; format: functional; summary of the method: as §2
# [10] = tested on: Mycobacterium tuberculosis; assay: Antimycobacterial activity against multidrug-resistant Mycobacterium tuberculosis 02-1234 harboring gyrA Asn533Thr gyrB mutant gene by resazurin microtiter assay; format: functional; summary of the method: as §2
# [11] = tested on: Mycobacterium tuberculosis; assay: Antimycobacterial activity against multidrug-resistant Mycobacterium tuberculosis 08-0794 harboring gyrA Thr80Ala mutant gene by resazurin microtiter assay; format: functional; summary of the method: as §1
# [12] = tested on: Mycobacterium tuberculosis; assay: Antimycobacterial activity against Mycobacterium tuberculosis 08-0815 harboring gyrA Thr80Ala and Ala90Gly mutant gene by resazurin microtiter assay; format: functional; summary of the method: as §2
# [13] = tested on: Mycobacterium tuberculosis; assay: Antimycobacterial activity against Mycobacterium tuberculosis 08-0773 harboring gyrA Pro8Ala mutant gene by resazurin microtiter assay; format: functional; summary of the method: as §2
# [14] = tested on: Mycobacterium tuberculosis; assay: Antimycobacterial activity against Mycobacterium tuberculosis 08-0771 harboring gyrA putative promoter mutant gene by resazurin microtiter assay; format: functional; summary of the method: as §2
# [15] = tested on: Mycobacterium tuberculosis; assay: Antimycobacterial activity against multidrug-resistant Mycobacterium tuberculosis 08-0746 by resazurin microtiter assay; format: functional; summary of the method: as §1
# [16] = tested on: Mycobacterium tuberculosis; assay: Antimycobacterial activity against multidrug-resistant Mycobacterium tuberculosis 08-0777 by resazurin microtiter assay; format: functional; summary of the method: as §1
# [17] = tested on: Mycobacterium tuberculosis; assay: Antimycobacterial activity against multidrug-resistant Mycobacterium tuberculosis 01-0930 harboring gyrA Ala90Val mutant gene assessed as microbial susceptibility by agar proportion method; format: functional, organism-based
# Summary of the method: (§3)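 Clinical isolates freshly subcultured on Löwenstein-Jensen medium, held at 37°C no longer than 4 weeks. Fluoroquinolone stocks 1 mg/ml in 0.1 N NaOH, filter sterilized, kept at −20°C under 2 months. Standard proportion method on 7H11 agar; breakpoints 2 mg/liter ofloxacin, 0.5 mg/liter moxifloxacin and gatifloxacin; scored susceptible or resistant.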
# [18] = tested on: Mycobacterium tuberculosis; assay: Antimycobacterial activity against multidrug-resistant Mycobacterium tuberculosis 08-0757 harboring gyrA Ala90Val mutant gene assessed as microbial susceptibility by agar proportion method; format: functional, organism-based
# Summary of the method: (§4)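 Clinical isolates freshly subcultured on Löwenstein-Jensen medium at 37°C for no more than 4 weeks. Susceptibility by standard proportion method on 7H11 agar at breakpoints of 2 mg/liter ofloxacin and 0.5 mg/liter moxifloxacin and gatifloxacin. Drug stocks 1 mg/ml in 0.1 N NaOH, filter sterilized, held at −20°C under 2 months. Isolates scored susceptible or resistant.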
# [19] = tested on: Mycobacterium tuberculosis; assay: Antimycobacterial activity against multidrug-resistant Mycobacterium tuberculosis 08-0790 harboring gyrA Ala90Val mutant gene assessed as microbial susceptibility by agar proportion method; format: functional, organism-based; summary of the method: as §4
# [20] = tested on: Mycobacterium tuberculosis; assay: Antimycobacterial activity against multidrug-resistant Mycobacterium tuberculosis 08-0791 harboring gyrA Ala90Val mutant gene assessed as microbial susceptibility by agar proportion method; format: functional, organism-based; summary of the method: as §4
# [21] = tested on: Mycobacterium tuberculosis; assay: Antimycobacterial activity against multidrug-resistant Mycobacterium tuberculosis 99-1914 harboring gyrA Asp94Gly mutant gene assessed as microbial susceptibility by agar proportion method; format: functional, organism-based; summary of the method: as §4
# [22] = tested on: Mycobacterium tuberculosis; assay: Antimycobacterial activity against multidrug-resistant Mycobacterium tuberculosis 01-2614 harboring gyrA Asp94Gly mutant gene assessed as microbial susceptibility by agar proportion method; format: functional, organism-based; summary of the method: as §3
# [23] = tested on: Mycobacterium tuberculosis; assay: Antimycobacterial activity against multidrug-resistant Mycobacterium tuberculosis 08-0744 harboring gyrA Asp94Tyr mutant gene assessed as microbial susceptibility by agar proportion method; format: functional, organism-based; summary of the method: as §4
# [24] = tested on: Mycobacterium tuberculosis; assay: Antimycobacterial activity against multidrug-resistant Mycobacterium tuberculosis 08-0821 harboring gyrA Asp94Tyr mutant gene assessed as microbial susceptibility by agar proportion method; format: functional, organism-based; summary of the method: as §4
# [25] = tested on: Mycobacterium tuberculosis; assay: Antimycobacterial activity against Mycobacterium tuberculosis 04-0649 harboring gyrA Asp94Asn mutant gene assessed as microbial susceptibility by agar proportion method; format: functional, organism-based; summary of the method: as §3
# [26] = tested on: Mycobacterium tuberculosis; assay: Antimycobacterial activity against multidrug-resistant Mycobacterium tuberculosis 01-0172 harboring gyrA Asp94Ala mutant gene assessed as microbial susceptibility by agar proportion method; format: functional, organism-based; summary of the method: as §3
# [27] = tested on: Mycobacterium tuberculosis; assay: Antimycobacterial activity against multidrug-resistant Mycobacterium tuberculosis 04-0519 harboring gyrA Ala90Val and Asp94Asn mutant gene assessed as microbial susceptibility by agar proportion method; format: functional, organism-based; summary of the method: as §4
# [28] = tested on: Mycobacterium tuberculosis; assay: Antimycobacterial activity against multidrug-resistant Mycobacterium tuberculosis 02-1234 harboring gyrA Asn533Thr gyrB mutant gene assessed as microbial susceptibility by agar proportion method; format: functional, organism-based; summary of the method: as §3
# [29] = tested on: Mycobacterium tuberculosis; assay: Antimycobacterial activity against multidrug-resistant Mycobacterium tuberculosis 01-2834 by agar proportion method; format: functional, organism-based; summary of the method: as §3
# [30] = tested on: Mycobacterium tuberculosis; assay: Antimycobacterial activity against multidrug-resistant Mycobacterium tuberculosis 08-0794 harboring gyrA Thr80Ala mutant gene assessed as microbial susceptibility by agar proportion method; format: functional, organism-based; summary of the method: as §4
# [31] = tested on: Mycobacterium tuberculosis; assay: Antimycobacterial activity against Mycobacterium tuberculosis 08-0815 harboring gyrA Thr80Ala and Ala90Gly mutant gene assessed as microbial susceptibility by agar proportion method; format: functional, organism-based; summary of the method: as §3
# [32] = tested on: Mycobacterium tuberculosis; assay: Antimycobacterial activity against Mycobacterium tuberculosis 08-0773 harboring gyrA Pro8Ala mutant gene assessed as microbial susceptibility by agar proportion method; format: functional, organism-based; summary of the method: as §3
# [33] = tested on: Mycobacterium tuberculosis; assay: Antimycobacterial activity against Mycobacterium tuberculosis 08-0769 harboring gyrA putative promoter mutant gene assessed as microbial susceptibility by agar proportion method; format: functional, organism-based; summary of the method: as §3
# [34] = tested on: Mycobacterium tuberculosis; assay: Antimycobacterial activity against multidrug-resistant Mycobacterium tuberculosis 08-0746 assessed as microbial susceptibility by agar proportion method; format: functional, organism-based; summary of the method: as §4
# [35] = tested on: Mycobacterium tuberculosis; assay: Antimycobacterial activity against multidrug-resistant Mycobacterium tuberculosis 08-0779 assessed as microbial susceptibility by agar proportion method; format: functional, organism-based; summary of the method: as §4
# [36] = tested on: Mycobacterium tuberculosis; assay: Antimycobacterial activity against Mycobacterium tuberculosis 00-0715 harboring gyrA Ala90Val mutant gene by resazurin microtiter assay; format: functional; summary of the method: as §2
# [37] = tested on: Mycobacterium tuberculosis; assay: Antimycobacterial activity against multidrug-resistant Mycobacterium tuberculosis 03-0738 harboring gyrA Ala90Val mutant gene by resazurin microtiter assay; format: functional; summary of the method: as §1
# [38] = tested on: Mycobacterium tuberculosis; assay: Antimycobacterial activity against multidrug-resistant Mycobacterium tuberculosis 01-1647 harboring gyrA Ala90Val mutant gene by resazurin microtiter assay; format: functional; summary of the method: as §2
SMILES,MIC [1] [µg/mL],MIC [2] [µg/mL],MIC [3] [µg/mL],MIC [4] [µg/mL],MIC [5] [µg/mL],MIC [6] [µg/mL],MIC [7] [µg/mL],MIC [8] [µg/mL],MIC [9] [µg/mL],MIC [10] [µg/mL],MIC [11],MIC [12],MIC [13],MIC [14],MIC [15] [µg/mL],MIC [16] [µg/mL],Activity [17],Activity [18],Activity [19],Activity [20],also measured
COc1c(N2CCNC(C)C2)c(F)cc2c(=O)c(C(=O)O)cn(C3CC3)c12 (centres undefined) [GATIFLOXACIN],0.5,0.5,1,1,1,1,1,0.25,0.25,0.5,<=0.062 mg/L,<=0.062 mg/L,<=0.062 mg/L,0.125 µg/mL,≤ 0.062,≤ 0.062,inactive,inactive,inactive,inactive,Activity [21]: inactive; Activity [22]: inactive; Activity [23]: inactive; Activity [24]: inactive; Activity [25]: inactive; Activity [26]: inactive; Activity [27]: inactive; Activity [28]: inactive; Activity [29]: inactive; Activity [30]: Active; Activity [31]: Active; Activity [32]: Active; Activity [33]: Active; Activity [34]: Active; Activity [35]: Active; MIC [36]: 0.5 µg/mL; MIC [37]: 0.25 µg/mL; MIC [38]: 0.5 µg/mL
COc1c(N2C[C@@H]3CCCN[C@@H]3C2)c(F)cc2c(=O)c(C(=O)O)cn(C3CC3)c12 [MOXIFLOXACIN],1,1,2,2,2,4,4,0.5,0.5,0.5,<=0.125 mg/L,<=0.125 mg/L,<=0.125 mg/L,<=0.125 mg/L,≤ 0.125,≤ 0.125,inactive,inactive,inactive,inactive,Activity [21]: inactive; Activity [22]: inactive; Activity [23]: inactive; Activity [24]: inactive; Activity [25]: inactive; Activity [26]: inactive; Activity [27]: inactive; Activity [28]: inactive; Activity [29]: inactive; Activity [30]: Active; Activity [31]: Active; Activity [32]: Active; Activity [33]: Active; Activity [34]: Active; Activity [35]: Active; MIC [36]: 0.5 µg/mL; MIC [37]: 0.25 µg/mL; MIC [38]: 0.5 µg/mL
CC1COc2c(N3CCN(C)CC3)c(F)cc3c(=O)c(C(=O)O)cn1c23 (centres undefined) [OFLOXACIN],4,4,16,8,8,8,16,4,4,1,0.5 µg/mL,<=0.25 mg/L,0.5 µg/mL,1 µg/mL,0.5,0.5,inactive,inactive,inactive,inactive,Activity [21]: inactive; Activity [22]: inactive; Activity [23]: inactive; Activity [24]: inactive; Activity [25]: inactive; Activity [26]: inactive; Activity [27]: inactive; Activity [28]: Active; Activity [29]: inactive; Activity [30]: Active; Activity [31]: Active; Activity [32]: Active; Activity [33]: Active; Activity [34]: Active; Activity [35]: Active; MIC [36]: 4 µg/mL; MIC [37]: 4 µg/mL; MIC [38]: 4 µg/mL
